Measurements from different studies.
Lines come from different studies, so protocols differ.
Target: Cyclin-dependent kinase 11A (CDK11A, Homo sapiens, UniProt Q9UQ88)
Residues used in one study (Q9UQ88 1-783): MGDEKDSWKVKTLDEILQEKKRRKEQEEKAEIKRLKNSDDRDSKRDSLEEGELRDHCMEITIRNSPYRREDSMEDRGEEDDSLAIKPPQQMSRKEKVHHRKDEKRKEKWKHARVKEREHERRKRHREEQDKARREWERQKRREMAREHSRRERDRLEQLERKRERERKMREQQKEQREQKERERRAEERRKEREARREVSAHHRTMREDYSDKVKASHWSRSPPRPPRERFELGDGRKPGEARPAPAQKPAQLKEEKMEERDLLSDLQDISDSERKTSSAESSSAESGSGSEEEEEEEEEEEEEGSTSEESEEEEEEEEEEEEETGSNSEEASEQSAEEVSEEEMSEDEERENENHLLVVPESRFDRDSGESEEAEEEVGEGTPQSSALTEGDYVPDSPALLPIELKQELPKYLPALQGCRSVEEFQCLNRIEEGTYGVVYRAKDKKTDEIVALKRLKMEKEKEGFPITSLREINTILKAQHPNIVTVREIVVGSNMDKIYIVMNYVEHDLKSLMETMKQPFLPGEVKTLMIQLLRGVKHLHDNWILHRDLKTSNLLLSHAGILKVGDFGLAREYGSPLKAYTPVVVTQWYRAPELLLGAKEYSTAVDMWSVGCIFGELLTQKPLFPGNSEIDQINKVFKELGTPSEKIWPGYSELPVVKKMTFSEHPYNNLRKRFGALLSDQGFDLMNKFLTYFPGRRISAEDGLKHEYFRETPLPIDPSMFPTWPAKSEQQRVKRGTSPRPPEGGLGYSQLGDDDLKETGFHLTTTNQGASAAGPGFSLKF

CSc1cccnc1N1CCN(Cc2nc3ccccc3[nH]2)CC1 — remaining binding (binding; competition with immobilised ligand; 1 µM): 100%
O=C(NCC1CCOCC1)c1n[nH]cc1NC(=O)c1c(F)cccc1F — remaining binding (binding; competition with immobilised ligand; 1 µM): 91%
COc1ncc2cc3ccccc3nc2c1C#N — remaining binding (binding; competition with immobilised ligand; 5 µM): 93%
CCN1CCN(Cc2ccc(C(=O)Nc3ccc(C)c(Oc4ccc5c(c4)CC(=O)N5)c3)cc2C(F)(F)F)CC1 — remaining binding (binding; competition with immobilised ligand; 1 µM): 100%
O=C(c1ccc(Nc2ncc(Cl)c(-c3cc4ccccc4s3)n2)cc1)N1CCC(N2CCCC2)CC1 — remaining binding (binding; competition with immobilised ligand; 1 µM): 85%
CC1CCCN1c1nccc(-c2cnn3ncccc23)n1 (stereo not drawn) — remaining binding (binding; 1 µM): 100%
c1cncc(-c2cccc(Nc3nccc(NC4CCCCC4)n3)c2)c1 — remaining binding (binding; competition with immobilised ligand; 10 µM): 98%
CN(C)c1nccc(-c2cnn3ncccc23)n1 — remaining binding (binding; 1 µM): 92%
CC(=O)N1CCC(c2ccc(C(=O)NC3=NCCN3)cc2C(F)(F)F)CC1 — remaining binding (binding; competition with immobilised ligand; 1 µM): 100%
N[C@@H]1CCN(c2nccc(-c3cnn4ncccc34)n2)C1 — remaining binding (binding; 1 µM): 98%
CCC(=O)N[C@@H]1CC[C@H](C(=O)N(C)c2ccc(-c3nc4ccccc4o3)cc2)C1 — remaining binding (binding; competition with immobilised ligand; 1 µM): 100%
C[C@@H]1CCN(c2nccc(-c3cnn4ncccc34)n2)C1 — remaining binding (binding; 1 µM): 85%
Cc1cnc(Nc2ccc(C(=O)N3CCC(N4CCCC4)CC3)cc2)nc1-c1cc2ccccc2s1 — remaining binding (binding; competition with immobilised ligand; 1 µM): 100%
Nc1ncc2c(n1)-c1c([nH]c3ccc(C#CC4CC4)cc13)CCCC2 — remaining binding (binding; competition with immobilised ligand; 1 µM): 93%
O=C(Nc1cccnn1)N1CCC(=Cc2cccc(Oc3ccc(C(F)(F)F)cn3)c2)CC1 — remaining binding (cell-free assay; competition with immobilised ligand; 1 µM): 82%
CN(C)c1ncc(F)c(-c2cnn3ncccc23)n1 — remaining binding (binding; 1 µM): 97%
CN1CCN(c2cnc3c(C4CCN(C(=O)c5ccc(OC(F)(F)F)cc5N)CC4)ncnc3c2)CC1 — remaining binding (binding; competition with immobilised ligand; 1 µM): 61%
COc1cnc(Nc2cccc(S(N)(=O)=O)c2)nc1N1CCN(c2ccccc2)C(=O)C1 — remaining binding (binding; competition with immobilised ligand; 1 µM): 100%
CN(C)c1nccc(-c2cnc3ncccn23)n1 — remaining binding (binding; 1 µM): 100%
Cn1cc(Cl)c2c(Oc3c(F)cc(Nc4cc(Cl)nc(N)n4)cc3F)ccnc21 — remaining binding (binding; competition with immobilised ligand; 0.1 µM): 100%
O=C(NCCCN1CCOCC1)c1ccc(Nc2ncc(Cl)c(-c3ccc(Cl)s3)n2)cc1 — remaining binding (binding; competition with immobilised ligand; 1 µM): 23%
